{
  "source": "ChEMBL document CHEMBL4190353",
  "about": "“Synthesis, structure-activity relationships and preliminary mechanism of action of novel water-soluble 4-quinolone-3-carboxamides as antiproliferative agents” (Eur J Med Chem, 2017)",
  "key": {"HCT-116 [1]": {"tested_on": "HCT-116", "experiment": "Induction of apoptosis in human HCT116 cells assessed as early apoptotic cells level pre-incubated with 20 uM pan-caspase inhibitor Z-VAD-FMK for 5 hrs followed by compound addition and further incubated for 48 hrs by Annexin V-FITC/PI staining based cytometry (reference value: 1.1%)", "assay_type": "functional", "design": "scale not given: the % may be the effect or the level left"}, "HCT-116 [2]": {"tested_on": "HCT-116", "experiment": "Cytotoxicity against human HCT116 cells assessed as reduction in cell viability incubated for 24 hrs by CCK8 assay", "assay_type": "functional, cell-based", "how_it_was_run": "(§1)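 Cells were seeded at 3×10^4 per well, grown 24 h, then exposed to increasing concentrations for 24 h. CCK-8 reagent was added for 1 h at 37 °C and absorbance was read at 450 nm. Cells were kept in McCoy's 5A with 10% FBS, and n=3.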"}, "HCT-116 [3]": {"tested_on": "HCT-116", "experiment": "Induction of apoptosis in Bax-/- human HCT116 cells assessed as early apoptotic cells level at 4 uM incubated for 48 hrs by Annexin V-FITC/PI staining based cytometry (reference value: 4.4%)", "assay_type": "functional", "how_it_was_run": "(§2)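 Cells were plated at 5×10^5 per well and treated once 80% confluent. After trypsinisation and two washes in ice-cold PBS (pH 7.4), cells were stained with Annexin V-FITC and PI for 15 min at room temperature in the dark. Analysis was by flow cytometry. The legend gives vehicle or 4 µM for the p53-/- and Bax-/- lines.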"}, "HCT-116 [4]": {"tested_on": "HCT-116", "experiment": "Induction of apoptosis in human HCT116 cells assessed as increase in cleaved PARP level incubated for 48 hrs by Western blot method", "assay_type": "functional, cell-based", "how_it_was_run": "(§3)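 Lysates were made in SDS buffer (2% SDS, 50 mM Tris-HCl pH 6.8) and quantified by BCA. Equal protein was run on 10% SDS-PAGE and transferred to PVDF. Membranes were blocked in 5% milk, probed overnight at 4 °C for cleaved PARP (1:1000) with GAPDH (1:5000), and detected with HRP secondary antibody and ECL.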"}, "HCT-116 [5]": {"tested_on": "HCT-116", "experiment": "[…] of ROS generation in human HCT116 cells at 8 uM incubated for 24 hrs by H2DCFDA dye based flow cytometry", "assay_type": "functional, cell-based", "how_it_was_run": "(§4)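 HCT116 cells pre-treated 5 h with H2O, 7.5 mM L-NAC or 7.5 mM GSH, then exposed to compound for 24 h. Cells collected, washed twice in PBS, and resuspended in serum-free McCoy's 5A with 10 nM H2DCFDA for 20 min at 37 °C in the dark. After two PBS washes, relative ROS measured by flow cytometry.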"}, "HCT-116 [6]": {"tested_on": "HCT-116", "experiment": "Cytotoxicity against Bax-/- human HCT116 cells assessed as reduction in cell viability incubated for 24 hrs by CCK8 assay", "assay_type": "functional, cell-based", "how_it_was_run": "as §1"}, "RKO": {"tested_on": "RKO", "experiment": "Cytotoxicity against human RKO cells assessed as reduction in cell viability incubated for 24 hrs by CCK8 assay", "assay_type": "functional, cell-based", "how_it_was_run": "as §1"}, "HCT-116 [7]": {"tested_on": "HCT-116", "experiment": "Cytotoxicity against p53-/- human HCT116 cells assessed as reduction in cell viability incubated for 24 hrs by CCK8 assay", "assay_type": "functional, cell-based", "how_it_was_run": "as §1"}, "[8]": {"experiment": "Solubility in water", "assay_type": "physicochemical"}, "HCT-116 [9]": {"tested_on": "HCT-116", "experiment": "Cytotoxicity in human HCT116 cells assessed as reduction in cell viability pre-treated with 7.5 mM L-NAC followed by 16 to 32 uM compound addition and further incubated for 24 hrs by CCK8 assay", "assay_type": "functional, cell-based", "how_it_was_run": "(§5)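 HCT116 cells were pretreated with H2O, 7.5 mM L-NAC or 7.5 mM GSH, then exposed to 4, 16 or 32 µM for 24 h. Viability was read by CCK-8, with 1 h reagent incubation at 37 °C and absorbance at 450 nm. n=3.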"}, "HCT-116 [10]": {"tested_on": "HCT-116", "experiment": "Induction of apoptosis in p53-/- human HCT116 cells assessed as early apoptotic cells level at 4 uM incubated for 48 hrs by Annexin V-FITC/PI staining based cytometry (reference value: 2.9%)", "assay_type": "functional", "how_it_was_run": "as §2"}, "HCT-116 [11]": {"tested_on": "HCT-116", "experiment": "Induction of apoptosis in human HCT116 cells assessed as subG1 phase cells level at 4 uM incubated for 24 hrs by […]PI staining based cytometry (reference value: 1%)", "assay_type": "functional", "how_it_was_run": "(§6)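 Cells were treated for 24 h, then fixed in 75% ethanol at -20 °C overnight. RNA was digested with 0.2 mg/mL RNase A for 30 min at 37 °C. Cells were stained with 50 µg/mL PI for 30 min in the dark, and DNA content was read by flow cytometry.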"}, "HCT-116 [12]": {"tested_on": "HCT-116", "experiment": "Induction of apoptosis in human HCT116 cells assessed as viable cells level incubated for 48 hrs by Annexin V-FITC/PI staining based cytometry (reference value: 98.7%)", "assay_type": "functional"}, "HCT-116 [13]": {"tested_on": "HCT-116", "experiment": "Induction of apoptosis in human HCT116 cells assessed as subG1 phase cells level at 2 uM incubated for 24 hrs by […]PI staining based cytometry (reference value: 1%)", "assay_type": "functional", "how_it_was_run": "as §6"}, "HCT-116 [14]": {"tested_on": "HCT-116", "experiment": "Induction of apoptosis in human HCT116 cells assessed as increase in cleaved PARP level pre-treated with 7.5 mM GSH for 6 hrs followed by 4 to 8 uM compound addition and further incubated for 24 hrs by Western blot method", "assay_type": "functional, cell-based"}, "HCT-116 [15]": {"tested_on": "HCT-116", "experiment": "Induction of apoptosis in human HCT116 cells assessed as necrotic cells level at 4 uM incubated for 24 hrs by Annexin V-FITC/PI staining based cytometry (reference value: 1.6%)", "assay_type": "functional"}, "HCT-116 [16]": {"tested_on": "HCT-116", "experiment": "Induction of apoptosis in human HCT116 cells assessed as viable cells level at 4 uM incubated for 24 hrs by Annexin V-FITC/PI staining based cytometry (reference value: 96.6%)", "assay_type": "functional"}, "HCT-116 [17]": {"tested_on": "HCT-116", "experiment": "Induction of apoptosis in human HCT116 cells assessed as necrotic cells level pre-incubated with 20 uM pan-caspase inhibitor Z-VAD-FMK for 5 hrs followed by compound addition and further incubated for 48 hrs by Annexin V-FITC/PI staining based cytometry (reference value: 0.2%)", "assay_type": "functional", "design": "scale not given: the % may be the effect or the level left"}, "HCT-116 [18]": {"tested_on": "HCT-116", "experiment": "Induction of apoptosis in Bax-/- human HCT116 cells assessed as necrotic cells level incubated for 48 hrs by Annexin V-FITC/PI staining based cytometry (reference value: 0.2%)", "assay_type": "functional", "how_it_was_run": "as §2"}, "HCT-116 [19]": {"tested_on": "HCT-116", "experiment": "Induction of apoptosis in human HCT116 cells assessed as late apoptotic cells level incubated for 48 hrs by Annexin V-FITC/PI staining based cytometry (reference value: 0.0%)", "assay_type": "functional"}, "HCT-116 [20]": {"tested_on": "HCT-116", "experiment": "Cytotoxicity in human HCT116 cells assessed as reduction in cell viability pre-treated with 7.5 mM GSH followed by 16 to 32 uM compound addition and further incubated for 24 hrs by CCK8 assay", "assay_type": "functional, cell-based", "how_it_was_run": "as §5"}, "HCT-116 [21]": {"tested_on": "HCT-116", "experiment": "Induction of apoptosis in human HCT116 cells assessed as increase in cleaved PARP level at 2 uM incubated for 24 hrs by Western blot method", "assay_type": "functional, cell-based", "how_it_was_run": "as §3"}, "HCT-116 [22]": {"tested_on": "HCT-116", "experiment": "Induction of apoptosis in p53-/- human HCT116 cells assessed as late apoptotic cells level at 4 uM incubated for 48 hrs by Annexin V-FITC/PI staining based cytometry (reference value: 0.1%)", "assay_type": "functional", "how_it_was_run": "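HCT116 p53-/- cells (Vogelstein line) in McCoy's 5A with 10% FBS, 37 °C, 5% CO2. Seeded at 5×10^5 in 6-well plates, treated with vehicle or 4 μM at 80% confluence. After treatment, trypsinised, washed twice in ice-cold PBS pH 7.4, and stained in binding buffer with Annexin V-FITC and PI for 15 min at room temperature in the dark. Read by flow cytometry.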"}, "HCT-116 [23]": {"tested_on": "HCT-116", "experiment": "[…] of ROS generation in human HCT116 cells pre-treated with 7.5 mM L-NAC for […] followed by 8 uM compound addition and further incubated for 24 hrs by H2DCFDA dye based flow cytometry", "assay_type": "functional, cell-based", "how_it_was_run": "as §4"}},
  "note": "The source made the active and inactive calls. No cut-off for these calls is given here.",
  "data": [
    {"smiles": "CCN(CC)CCCNC(=O)c1cn(CCCc2ccccc2)c2cc(Cl)ccc2c1=O.Cl", "values": [
      {"measurement": "Activity", "setting": "HCT-116 [1]", "value": 14.2, "unit": "%"},
      {"measurement": "growth inhibition (GI)", "setting": "HCT-116 [2]", "value": "Dose-dependent effect"},
      {"measurement": "IC50", "setting": "HCT-116 [2]; HCT-116, 24 h", "value": 5.79, "unit": "µM"},
      {"measurement": "Activity", "setting": "HCT-116 [3]", "value": 25.6, "unit": "%"},
      {"measurement": "Activity", "setting": "HCT-116 [4]", "value": "Active"},
      {"measurement": "inhibition", "setting": "HCT-116 [5]", "value": "Active"},
      {"measurement": "Activity", "setting": "HCT-116 [6]", "value": "Dose-dependent effect"},
      {"measurement": "IC50", "setting": "RKO", "value": 4.87, "unit": "µM"},
      {"measurement": "growth inhibition (GI)", "setting": "RKO", "value": "Dose-dependent effect"},
      {"measurement": "Activity", "setting": "HCT-116 [7]", "value": "Dose-dependent effect"},
      {"measurement": "solubility", "setting": "[8]", "value": "> 10000", "unit": "µg/mL"},
      {"measurement": "Activity", "setting": "HCT-116 [9]", "value": "inactive"},
      {"measurement": "Activity", "setting": "HCT-116 [10]", "value": 24.8, "unit": "%"},
      {"measurement": "Activity", "setting": "HCT-116 [11]", "value": 14.2, "unit": "%"},
      {"measurement": "Activity", "setting": "HCT-116 [12]", "value": 62.5, "unit": "%"},
      {"measurement": "Activity", "setting": "HCT-116 [13]", "value": 6.5, "unit": "%"},
      {"measurement": "Activity", "setting": "HCT-116 [14]", "value": "inactive"},
      {"measurement": "Activity", "setting": "HCT-116 [15]", "value": 4.3, "unit": "%"},
      {"measurement": "Activity", "setting": "HCT-116 [16]", "value": 52.7, "unit": "%"},
      {"measurement": "Activity", "setting": "HCT-116 [17]", "value": 3.5, "unit": "%"},
      {"measurement": "Activity", "setting": "HCT-116 [18]", "value": 0.2, "unit": "%"},
      {"measurement": "Activity", "setting": "HCT-116 [19]", "value": 3.2, "unit": "%"},
      {"measurement": "Activity", "setting": "HCT-116 [20]", "value": "inactive"},
      {"measurement": "Activity", "setting": "HCT-116 [21]", "value": "Active"},
      {"measurement": "Activity", "setting": "HCT-116 [22]", "value": 1.3, "unit": "%"},
      {"measurement": "inhibition", "setting": "HCT-116 [23]", "value": "inactive"}
    ]}
  ]
}
